Source: ChEMBL document CHEMBL4196159 (ACS Med Chem Lett, 2018)
Values after ≈ are worked out from the molar mass of the structure shown.

How the values were obtained:
physchem [1] = conditions: phosphate buffer, pH 7.4
physchem [2] = conditions: octanol/buffer, pH 7.4
in vitro [3] = conditions: human, liver microsomes
in vitro [4] = conditions: rat, hepatocytes
[5] = Intrinsic clearance in dog hepatocytes assessed per million cells at 1 uM measured after 30 mins by HPLC analysis; format: ADME, cell-based, Canis lupus familiaris, Hepatocyte; conditions: read-out: CLH
Method in brief: (§1)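 Intrinsic clearance (Clint) measured in fresh dog hepatocytes or cryopreserved human hepatocytes.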

[6] = Intrinsic clearance in human cryopreserved hepatocytes assessed per million cells at 1 uM measured after 30 mins by HPLC analysis; format: ADME, cell-based, Hepatocyte; conditions: read-out: CLH
Method in brief: as §1

[7] = Clearance in Han Wistar rat at 1 mg/kg, iv administered as bolus dose or 2 mg/kg, po; format: ADME, organism-based; conditions: in vivo
Method in brief: (§2)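 Male Han Wistar rats and male Beagle dogs, at least n = 2. Compound given at 1 mg/kg i.v. Parameters derived from plasma concentrations.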

[8] = Volume of distribution in Han Wistar rat at 1 mg/kg, iv administered as bolus dose or 2 mg/kg, po; format: ADME, organism-based; conditions: in vivo
Method in brief: as §2

[9] = Oral bioavailability in Han Wistar rat at 2 mg/kg; format: ADME, organism-based; conditions: in vivo
[10] = Terminal half life in Han Wistar rat at 1 mg/kg, iv administered as bolus dose; format: ADME, organism-based; conditions: in vivo, read-out: beta t1/2 (converted)
Method in brief: as §2

[11] = Clearance in Beagle dog at 1 mg/kg, iv administered as bolus dose or 2 mg/kg, po; format: ADME, organism-based, Canis lupus familiaris; conditions: in vivo
Method in brief: as §2

[12] = Volume of distribution in Beagle dog at 1 mg/kg, iv administered as bolus dose or 2 mg/kg, po; format: ADME, organism-based, Canis lupus familiaris; conditions: in vivo
Method in brief: as §2

[13] = Oral bioavailability in Beagle dog at 2 mg/kg; format: ADME, organism-based, Canis lupus familiaris; conditions: in vivo
[14] = Terminal half life in Beagle dog at 1 mg/kg, iv administered as bolus dose; format: ADME, organism-based, Canis lupus familiaris; conditions: in vivo, read-out: beta t1/2 (converted)
Method in brief: as §2

Mus musculus = test: Time at which plasma concentration stays above in-vitro cellular IC50 for ATM autophosphorylation at Ser1981 residue in human HT-29 cells in mouse at 10 mg/kg, po; format: ADME, organism-based; conditions: in vivo
Method in brief: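 Mice given 10 mg/kg orally. Free plasma concentration over time compared with the in vitro cellular ATM IC50.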

[15] = Clearance in rat at 0.5 mg/kg, iv or 1 mg/kg, po; format: ADME, organism-based; conditions: in vivo
Method in brief: (§3)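 Rats dosed 0.5 mg/kg i.v. and 1 mg/kg orally. Pharmacokinetic parameters taken from plasma levels.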

[16] = Volume of distribution at steady state in rat at 0.5 mg/kg, iv or 1 mg/kg, po; format: ADME, organism-based; conditions: in vivo, read-out: Vdss
Method in brief: as §3

[17] = Oral bioavailability in rat at 1 mg/kg; format: ADME, organism-based; conditions: in vivo
Method in brief: as §3
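Throughout, for logD: Shake-flask partitioning between octanol and buffer, equilibrated for 30 min before measurement.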

solubility thermodynamic at 24 h (physchem [1]) [µM] | logD at 0.5 h (physchem [2]) | microsomal CLint at 0.5 h, 1 µM (in vitro [3]) [µL/min/mg] | hepatocyte CLint at 0.5 h, 1 µM (in vitro [4]) [µL/min/1e6 cells] | Structure (SMILES) | also measured
> 1000 | 2 | 18 | 4.2 | C[C@H](Nc1c(C(N)=O)nnc2ccc(-c3ccc(NCCN(C)C)nc3)cc12)C1CCOCC1 | 
880 (≈ 434 µg/mL) | 2.3 | 22 | 5.7 | CNC(=O)c1nnc2ccc(-c3ccc(OCCCN(C)C)nc3)cc2c1N[C@@H](C)C1CCOCC1 | hepatocyte CLint at 1 µM [5]: 8.8 µL/min/1e6 cells; hepatocyte CLint at 1 µM [6]: 4.1 µL/min/1e6 cells; clearance [7]: 7.8 mL/min/kg; Vd [8]: 2.8 L/kg; bioavailability [9]: 41%; half-life [10]: 5.6 h; clearance [11]: 48 mL/min/kg; Vd [12]: 14 L/kg; bioavailability [13]: 35%; half-life [14]: 4.7 h; Time (Mus musculus): > 12 h
870 (≈ 416 µg/mL) | 1.9 | 28 | 3.4 | C[C@H](Nc1c(C(N)=O)nnc2ccc(-c3ccc(OCCCN(C)C)nc3)cc12)C1CCOCC1 | hepatocyte CLint at 1 µM [5]: 5.1 µL/min/1e6 cells; hepatocyte CLint at 1 µM [6]: 2.8 µL/min/1e6 cells; clearance [7]: 25 mL/min/kg; Vd [8]: 5.5 L/kg; bioavailability [9]: 26%; half-life [10]: 4.1 h; clearance [11]: 49 mL/min/kg; Vd [12]: 20 L/kg; bioavailability [13]: 43%; half-life [14]: 6.2 h
290 (≈ 142 µg/mL) | 2.1 | 27 | 12 | Cc1cn(C)nc1[C@H](C)Nc1c(C(N)=O)nnc2ccc(-c3ccc(OCCCN(C)C)nc3)cc12 | 
> 1000 | 2.7 | 33 | 5.6 | COCc1ccc(-c2ccc3nnc(C(N)=O)c(N[C@@H](C)C4CCOCC4)c3c2)cn1 | clearance [15]: 21 mL/min/kg; Vd [16]: 0.7 L/kg; bioavailability [17]: 56%
510 (≈ 262 µg/mL) | 2.1 | 40 | 8.1 | Cc1cn(C)nc1[C@H](C)Nc1c(C(N)=O)nnc2ccc(-c3ccc(OCCCN4CCCC4)nc3)cc12 | 
490 (≈ 245 µg/mL) | 1.8 | 10 | 4.6 | C[C@H](Nc1c(C(N)=O)nnc2ccc(-c3ccc(OCCCN4CCCC4)nc3)cc12)c1ccn(C)n1 | 
76 (≈ 31.7 µg/mL) | 3 | 14 | 4.9 | COCc1ccc(-c2ccc3nnc(C(N)=O)c(N[C@@H](C)c4ccn(C)n4)c3c2)cn1 | 
990 (≈ 474 µg/mL) | 2.5 | 26 | 4.8 | CNC(=O)c1nnc2ccc(-c3ccc(OCCN(C)C)nc3)cc2c1N[C@@H](C)C1CCOCC1 | 
8 (≈ 3.45 µg/mL) | 2.8 | 31 | 18 | COCc1ccc(-c2ccc3nnc(C(N)=O)c(N[C@@H](C)c4nn(C)cc4C)c3c2)cn1 | 

Further lines, the compound ahead of its results:

Structure (SMILES) | solubility thermodynamic at 24 h (physchem [1]) [µM] | logD at 0.5 h (physchem [2]) | microsomal CLint at 0.5 h, 1 µM (in vitro [3]) [µL/min/mg] | hepatocyte CLint at 0.5 h, 1 µM (in vitro [4]) [µL/min/1e6 cells] | also measured
COCc1ccc(-c2cc3c(N[C@@H](C)c4ccn(C)n4)c(C(N)=O)cnc3cc2F)cn1 |  |  | 15 |  | 
COCc1ccc(-c2ccc3ncc(C(N)=O)c(N[C@@H](C)C4CCOCC4)c3c2)cn1 |  |  | 26 | < 5.3 | 
C[C@H](Nc1c(C(N)=O)nnc2ccc(-c3ccc(OCCCN4CCCC4)nc3)cc12)C1CCOCC1 | 620 (≈ 313 µg/mL) | 1.9 | 23 | 1.9 | 
CNC(=O)c1nnc2ccc(-c3ccc(OCCCN(C)C)nc3)cc2c1N[C@@H](C)c1nn(C)cc1C | 620 (≈ 312 µg/mL) | 2.3 | 33 | 6.7 | 
C[C@H](Nc1c(C(N)=O)nnc2ccc(-c3ccc(OCCCN(C)C)nc3)cc12)c1ccn(C)n1 | 65 (≈ 30.8 µg/mL) | 1.7 | 10 | 7 | 
CNC(=O)c1nnc2ccc(-c3ccc(COC)nc3)cc2c1N[C@@H](C)C1CCOCC1 | 34 (≈ 14.8 µg/mL) | 3 | 42 | 5.8 | 
C[C@H](Nc1c(C(N)=O)nnc2ccc(-c3ccc(OCCN(C)C)nc3)cc12)c1ccn(C)n1 | 910 (≈ 419 µg/mL) | 1.9 | 25 | 13 | 
